Results as given in PubChem BioAssay AID602302 (The Scripps Research Institute Molecular Screening Center, 2012).
Activity calls are given as the source filed them.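 How the source made its calls: active means inhibition of diacylglycerol lipase beta of at least 50% in a gel probe-labeling test; inactive means inhibition under 50%.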

These compounds were tested against Diacylglycerol lipase-beta (Mus musculus) (UniProt Q91WC9) (assay: DAGLb inhibitors by competitive gel ABPP, late-stage follow-up, biochemical, in-gel fluorescence, HEK293T membranes, overexpressed mouse DAGLb, set 1 (AID 602302)). Conditions: HEK293T membrane overexpressing mouse DAGLb, at 0.1 µM, active compounds read high.
Sequence of Diacylglycerol lipase-beta (Mus musculus) (Q91WC9 whole entry, looked up): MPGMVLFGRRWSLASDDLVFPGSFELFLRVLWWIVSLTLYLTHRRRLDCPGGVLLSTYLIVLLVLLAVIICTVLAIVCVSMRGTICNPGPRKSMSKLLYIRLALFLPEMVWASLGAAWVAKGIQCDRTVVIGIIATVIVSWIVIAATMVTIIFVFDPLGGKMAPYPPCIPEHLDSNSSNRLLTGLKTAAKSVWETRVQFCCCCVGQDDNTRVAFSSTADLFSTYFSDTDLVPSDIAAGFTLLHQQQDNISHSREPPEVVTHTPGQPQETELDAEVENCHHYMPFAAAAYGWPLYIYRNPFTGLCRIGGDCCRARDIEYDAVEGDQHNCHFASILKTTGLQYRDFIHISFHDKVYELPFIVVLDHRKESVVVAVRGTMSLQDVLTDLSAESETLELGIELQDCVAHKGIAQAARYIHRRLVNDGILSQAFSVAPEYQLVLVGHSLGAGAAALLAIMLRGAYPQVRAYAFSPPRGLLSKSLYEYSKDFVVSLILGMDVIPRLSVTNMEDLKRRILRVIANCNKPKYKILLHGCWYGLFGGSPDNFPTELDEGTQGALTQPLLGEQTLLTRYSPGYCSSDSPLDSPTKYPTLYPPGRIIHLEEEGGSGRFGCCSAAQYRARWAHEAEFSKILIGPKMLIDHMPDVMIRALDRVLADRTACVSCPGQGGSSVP
In short: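 Buffer or medium – Dulbecco's PBS (DPBS) · Test system – membrane proteome of transiently transfected HEK293T cells, overexpressed mouse DAGLb · Quantity – membrane protein at 0.3 mg/mL · Doses – single compound dose of 100 nM (0.1 µM) final · Timing – 30 min compound plus 30 min probe, 37 °C · Reagent – fluorescent probe HT-01 at 1 µM final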
O=C(N1CCCCC1Cc1ccccc1)n1cc(-c2ccc(Br)cc2)nn1 (stereo not given) gave an inhibition of 68%. With O=C(N1CCCCC1Cc1ccccc1)n1cc(-c2ccc(-c3ccccc3Cl)cc2)nn1 (stereo not given) the inhibition was 66%. For O=C(c1ccc(-c2cn(C(=O)N3CCCCC3Cc3ccccc3)nn2)cc1)N1CCCCC1 (stereo not given), the inhibition was 41% (inactive). With CC(C)CN(CCc1ccccc1)C(=O)n1cc(-c2ccc(OC(F)(F)F)cc2)nn1 the inhibition was 70%. Cc1ccccc1-c1ccc(-c2cn(C(=O)N3CCCCC3Cc3ccccc3)nn2)cc1 (stereo not given) gave an inhibition of 63%. For O=C(N1CCCCC1Cc1ccccc1)n1cc(-c2ccc(-c3ccc(C(F)(F)F)cc3)cc2)nn1 (stereo not given), the inhibition was 31% (inactive). For O=C(N1CCCCC1Cc1ccccc1)n1cc(-c2ccc(-c3ccc(OC(F)(F)F)cc3)cc2)nn1 (stereo not given), the inhibition was 38% (inactive). With O=C(N1CCCCC1Cc1ccccc1)n1cc(-c2ccc(-c3ccccc3CO)cc2)nn1 (stereo not given) the inhibition was 67%. With O=C(N1CCCCC1Cc1ccccc1)n1ncc(-c2ccc(OC(F)(F)F)cc2)n1 (stereo not given) the inhibition was 0% (inactive). In the case of O=C(N1CCCCC1Cc1ccccc1)n1cc(-c2cccc(-c3ccccc3)c2)nn1 (stereo not given), the inhibition is reported as 27% (inactive). With O=C(N1CCCCC1Cc1ccccc1)n1cc(-c2ccc(-c3ccccc3C(F)(F)F)cc2)nn1 (stereo not given) the inhibition was 59%. O=C(N1CCCCC1Cc1ccccc1)n1cc(-c2ccc(-c3ccoc3)cc2)nn1 (stereo not given) gave an inhibition of 52%. In the case of O=C(N1CCCCC1Cc1ccccc1)n1cc(-c2ccc(-c3cccc(CO)c3)cc2)nn1 (stereo not given), the inhibition is reported as 11% (inactive). In the case of O=C(N1CCCCC1Cc1ccccc1)n1cc(-c2ccccc2-c2ccccc2)nn1 (stereo not given), the inhibition is reported as 18% (inactive). Compound CC(C)(C)OC(=O)NCCCCCN(CCc1ccccc1)C(=O)n1cc(-c2ccc(OC(F)(F)F)cc2)nn1 has an inhibition of 73%. Compound O=C(N1CCCCC1Cc1ccccc1)n1cc(-c2ccc(-c3ccccc3)cc2)nn1 (stereo not given) has an inhibition of 61%. With O=C(N1CCCCC1Cc1ccccc1)n1cc(-c2ccc(-c3cccc(C(F)(F)F)c3)cc2)nn1 (stereo not given) the inhibition was 44% (inactive). Compound O=C(N1CCCCC1Cc1ccccc1)n1cc(-c2ccc(OC(F)(F)F)cc2)nn1 (stereo not given) has an inhibition of 52%. O=C(N1CCCCC1Cc1ccccc1)n1ncc(C(O)(c2ccccc2)c2ccccc2)n1 (stereo not given) was tested, and the inhibition was 9% (inactive). With O=C(N1CCCCC1Cc1ccccc1)n1cc(-c2cc(F)cc(F)c2)nn1 (stereo not given) the inhibition was 55%. Compound O=C(N(CCc1ccccc1)Cc1ccco1)n1cc(-c2ccc(OC(F)(F)F)cc2)nn1 has an inhibition of 71%. For O=C(c1ccc(-c2ccc(-c3cn(C(=O)N4CCCCC4Cc4ccccc4)nn3)cc2)cc1)N1CCCCC1 (stereo not given), the inhibition was 10% (inactive). For O=C(N1CCCCC1Cc1ccccc1)n1cc(-c2ccc(-c3ccccc3OC(F)(F)F)cc2)nn1 (stereo not given), the inhibition was 59%. In the case of O=C(N1CCCCC1Cc1ccccc1)n1cc(-c2ccc(-c3ccc4c(c3)OCO4)cc2)nn1 (stereo not given), the inhibition is reported as 18% (inactive). For COc1ccccc1-c1ccc(-c2cn(C(=O)N3CCCCC3Cc3ccccc3)nn2)cc1 (stereo not given), the inhibition was 55%.
